Assay results: ChEMBL document CHEMBL1932985, “Identification of biaryl sulfone derivatives as antagonists of the histamine H₃ receptor: discovery of (R)-1-(2-(4'-(3-methoxypropylsulfonyl)biphenyl-4-yl)ethyl)-2-methylpyrrolidine (APD916)” (Bioorg Med Chem Lett, 2012)
Activity calls are given as the source filed them. The rule behind the calls is not given here.

Key:
[1] = Solubility of the compound in water; format: physicochemical
[2] = target: Histamine H3 receptor (Rattus norvegicus, UniProt Q9QYN8); test: Displacement of N-[3H]-methylhistamine from histamine H3 receptor in rat cortex membranes; format: cell membranes, Membrane
Histamine H3 receptor, sequence (Q9QYN8 whole entry): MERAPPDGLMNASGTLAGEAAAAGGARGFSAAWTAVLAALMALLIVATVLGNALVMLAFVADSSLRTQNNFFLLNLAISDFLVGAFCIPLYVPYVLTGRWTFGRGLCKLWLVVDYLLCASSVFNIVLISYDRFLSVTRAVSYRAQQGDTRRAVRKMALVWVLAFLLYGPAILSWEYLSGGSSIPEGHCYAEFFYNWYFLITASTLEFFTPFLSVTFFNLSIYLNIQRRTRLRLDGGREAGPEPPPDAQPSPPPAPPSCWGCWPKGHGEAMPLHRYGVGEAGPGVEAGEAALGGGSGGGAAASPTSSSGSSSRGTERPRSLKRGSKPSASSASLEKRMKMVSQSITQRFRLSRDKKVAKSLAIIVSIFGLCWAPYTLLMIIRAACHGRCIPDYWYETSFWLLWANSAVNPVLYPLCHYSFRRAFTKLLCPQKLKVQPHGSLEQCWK

[3] = target: hERG (KCNH2) (Homo sapiens, UniProt Q12809); test: Inhibition of human ERG at 3 uM by patch-clamp assay
hERG (KCNH2), sequence (Q12809 whole entry): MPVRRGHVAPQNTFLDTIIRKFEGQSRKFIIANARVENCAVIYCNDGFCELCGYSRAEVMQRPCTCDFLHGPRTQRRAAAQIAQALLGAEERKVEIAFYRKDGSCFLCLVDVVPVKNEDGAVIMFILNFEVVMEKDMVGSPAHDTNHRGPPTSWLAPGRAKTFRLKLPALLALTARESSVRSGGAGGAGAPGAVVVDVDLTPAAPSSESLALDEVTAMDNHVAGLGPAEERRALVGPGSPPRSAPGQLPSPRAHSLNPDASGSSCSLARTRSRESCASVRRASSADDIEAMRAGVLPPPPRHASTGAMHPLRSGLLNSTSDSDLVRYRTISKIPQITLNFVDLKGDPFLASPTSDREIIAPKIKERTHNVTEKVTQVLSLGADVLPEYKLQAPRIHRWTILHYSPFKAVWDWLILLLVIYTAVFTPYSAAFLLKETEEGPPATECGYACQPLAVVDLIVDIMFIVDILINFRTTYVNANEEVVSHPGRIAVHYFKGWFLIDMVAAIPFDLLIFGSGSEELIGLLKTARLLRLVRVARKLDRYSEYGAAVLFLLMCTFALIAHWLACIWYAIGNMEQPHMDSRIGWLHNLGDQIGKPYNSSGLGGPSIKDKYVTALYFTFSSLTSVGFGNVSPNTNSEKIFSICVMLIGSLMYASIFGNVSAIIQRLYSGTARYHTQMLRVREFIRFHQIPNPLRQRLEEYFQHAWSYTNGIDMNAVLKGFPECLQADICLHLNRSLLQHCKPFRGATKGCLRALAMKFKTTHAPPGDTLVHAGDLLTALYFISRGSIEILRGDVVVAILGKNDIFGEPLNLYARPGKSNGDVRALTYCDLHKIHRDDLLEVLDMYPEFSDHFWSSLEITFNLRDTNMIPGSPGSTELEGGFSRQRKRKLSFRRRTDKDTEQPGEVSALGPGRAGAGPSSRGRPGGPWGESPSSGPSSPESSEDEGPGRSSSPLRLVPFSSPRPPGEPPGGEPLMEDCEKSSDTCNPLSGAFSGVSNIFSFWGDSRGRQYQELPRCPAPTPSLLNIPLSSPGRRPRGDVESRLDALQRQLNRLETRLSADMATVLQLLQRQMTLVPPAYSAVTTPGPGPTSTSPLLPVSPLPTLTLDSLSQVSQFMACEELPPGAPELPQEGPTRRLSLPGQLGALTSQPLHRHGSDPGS

[4] = Oral bioavailability in Sprague-Dawley rat at 3 mg/kg by LC-MS/MS analysis; format: ADME, organism-based; conditions: in vivo
Method in brief: (§1)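 Rat PK after IV and PO dosing; plasma Cmax, Tmax, IV half-life and Vss determined; oral bioavailability from AUCpo/AUCiv. Metabolite exposure determined after a 3 mg/kg PO parent dose.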

[5] = tested on: Plasma; test: Cmax in Sprague-Dawley rat plasma assessed as (R)-3-(4'-(2-(2-methylpyrrolidin-1-yl)ethyl)biphenyl-4-ylsulfonyl)propan-1-ol level at 3 mg/kg, po and iv by LC-MS/MS analysis; format: ADME, organism-based; set-up: dose 3 mg/kg, route oral; conditions: in vivo; method in brief: as §1
[6] = Tmax in Sprague-Dawley rat at 3 mg/kg, po and iv by LC-MS/MS analysis; format: ADME, organism-based; set-up: dose 3 mg/kg, route oral; conditions: in vivo
Method in brief: (§2)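 Rats were given the compound both IV and PO in a routine PK study. Tmax came from the PO arm and Vss from the IV arm.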

[7] = tested on: Rattus norvegicus; test: Inhibition of RAMH-induced dipsogenia in po dosed Sprague-Dawley rat administered 30 mins prior to RAMH challenge measured up to 20 mins; format: functional; conditions: read-out: MED
Method in brief: (§3)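 Rats given compound orally 0.5 h (or, for duration of action, at selected times up to 6 h) before RAMH 10 mg/kg SC; water consumed over 20 min measured. Screening doses 1 or 0.3 mg/kg PO, also 0.1 mg/kg; duration study at 0.6 mg/kg PO. MED = minimum dose fully inhibiting drinking; means ± SEM.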

[8] = tested on: Rattus norvegicus; test: Volume of distribution at steady state in Sprague-Dawley rat at 3 mg/kg, po and iv by LC-MS/MS analysis; format: ADME, organism-based; set-up: dose 3 mg/kg, route oral; conditions: in vivo; method in brief: as §2
[9] = tested on: Rattus norvegicus; test: Tmax in Sprague-Dawley rat assessed as (R)-3-(4'-(2-(2-methylpyrrolidin-1-yl)ethyl)biphenyl-4-ylsulfonyl)propan-1-ol level at 3 mg/kg, po and iv by LC-MS/MS analysis; format: ADME, organism-based; set-up: dose 3 mg/kg, route oral; conditions: in vivo
Method in brief: (§4)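 Exposure to the hydroxylated metabolite was measured after the propyl parent was given to rats at 3 mg/kg PO. Brain (µg/mg) and plasma (µg/mL) levels were taken at 3 time points, and the ratio was the mean.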

[10] = Ratio of (R)-3-(4'-(2-(2-methylpyrrolidin-1-yl)ethyl)biphenyl-4-ylsulfonyl)propan-1-ol level in brain to plasma in Sprague-Dawley rat at 3 mg/kg, po and iv after 0.75 to 3 hrs by LC-MS/MS analysis; format: ADME, organism-based; set-up: dose 3 mg/kg, route oral; method in brief: as §4
[11] = Half life in Sprague-Dawley rat at 3 mg/kg, iv by LC-MS/MS analysis; format: ADME, organism-based; set-up: dose 3 mg/kg, route intravenous; conditions: in vivo; method in brief: as §1
[12] = Cmax in Sprague-Dawley rat plasma at 3 mg/kg, po and iv by LC-MS/MS analysis; format: ADME, organism-based; set-up: dose 3 mg/kg, route oral; method in brief: as §1
[13] = tested on: Rattus norvegicus; test: Inhibition of RAMH-induced dipsogenia in Sprague-Dawley rat at 0.6 mg/kg, po administered 30 mins prior to RAMH challenge measured up to 20 mins; format: functional, organism-based; set-up: dose 0.6 mg/kg; method in brief: as §3
[14] = tested on: Rattus norvegicus; test: Inhibition of RAMH-induced dipsogenia in Sprague-Dawley rat at 0.6 mg/kg, po administered 1 hr prior to RAMH challenge measured up to 20 mins; format: functional, organism-based; set-up: dose 0.6 mg/kg; method in brief: as §3
[15] = tested on: Rattus norvegicus; test: Inhibition of RAMH-induced dipsogenia in Sprague-Dawley rat at 0.1 mg/kg, po administered 30 mins prior to RAMH challenge measured up to 20 mins; format: functional, organism-based; set-up: dose 0.1 mg/kg; method in brief: as §3

Q: With `COCCCS(=O)(=O)c1ccc(-c2ccc(CCN3CCC[C@H]3C)cc2)cc1.O=C(O)CC(O)(CC(=O)O)C(=O)O` as the compound, how does the solubility [1] read?
A: Its solubility is over 150 mg/mL.

Q: For `C[C@@H]1CCCN1CCc1ccc(-c2ccc(S(=O)(=O)Cc3ccccc3)cc2)cc1`, which Ki [2] is on record?
A: Its Ki is 0.6 nM.

Q: And the inhibition at 3 µM [3]?
A: Its inhibition at 3 µM is 95%.

Q: With `COCCS(=O)(=O)c1ccc(-c2ccc(CCN3CCC[C@@H]3C)cc2)cc1` as the compound, how does the Ki [2] read?
A: The Ki was 13.2 nM.

Q: With `CCCS(=O)(=O)c1ccc(-c2ccc(CCN3CCC[C@H]3C)cc2)cc1` as the compound, how does the bioavailability [4] read?
A: Its bioavailability is under 0.1%.

Q: What about the Cmax [5] of the same compound?
A: Its Cmax is 449 ng/mL.

Q: What about the Tmax [6] of the same compound?
A: Its Tmax is 6 min.

Q: What about the Ki [2] of the same compound?
A: Its Ki is 0.6 nM.

Q: And the minimal effective dose [7]?
A: The minimal effective dose was 0.3 mg/kg.

Q: And the Vdss [8]?
A: The Vdss was 5.9 L/kg.

Q: What about the Tmax [9] of the same compound?
A: The Tmax was 180 min.

Q: What about the BPR [10] of the same compound?
A: Its BPR is 0.7.

Q: What about the half-life [11] of the same compound?
A: The half-life was 18 min.

Q: And the Cmax [12]?
A: Its Cmax is 6 ng/mL.

Q: For `CCOCCS(=O)(=O)c1ccc(-c2ccc(CCN3CCC[C@H]3C)cc2)cc1`, which Ki [2] is on record?
A: The Ki was 1 nM.

Q: What about the minimal effective dose [7] of the same compound?
A: Its minimal effective dose is 0.3 mg/kg.

Q: And the inhibition at 3 µM [3]?
A: The inhibition at 3 µM was 45%.

Q: With `COCCS(=O)(=O)c1ccc(-c2ccc(CCN3CCC[C@H]3C)cc2)cc1` as the compound, how does the inhibition [13] read?
A: Its inhibition is “Active”.

Q: What about the inhibition [14] of the same compound?
A: Its inhibition is “Active”.

Q: What about the inhibition [15] of the same compound?
A: Its inhibition is “inactive”.

Q: With `C[C@@H]1CCCN1CCc1ccc(-c2ccc(S(=O)(=O)C3CCOCC3)cc2)cc1` as the compound, how does the Ki [2] read?
A: Its Ki is 1.1 nM.

Q: And the minimal effective dose [7]?
A: The minimal effective dose was 1 mg/kg.

Q: For `COCS(=O)(=O)c1ccc(-c2ccc(CCN3CCC[C@H]3C)cc2)cc1`, which Ki [2] is on record?
A: The Ki was 2.44 nM.

Q: Which results are given for `C[C@@H]1CCCN1CCc1ccc(-c2ccc(S(=O)(=O)CC3CCOCC3)cc2)cc1`?
A: Ki [2]: 0.17 nM; minimal effective dose [7]: 0.3 mg/kg
